Calls of active or inactive are those of the source. No cut-off for these calls is given here.
What was measured:
[1] = biological target: Glutamate carboxypeptidase 2 (Homo sapiens, UniProt Q04609); assay: Inhibition of recombinant human glutamate carboxypeptidase 2 (44 to 750 residues) overexpressed in Drosophila Schneider S2 cells using [3H]-NAAG/NAAG as substrate preincubated for 15 mins followed by substrate addition measured after 20 mins by liquid scintillation counting method
Method in brief: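 Radioenzymatic assay. rhGCPII (30 ng/mL) preincubated with inhibitor at varying concentrations for 15 min at 37 °C in 20 mM Tris, 150 mM NaCl, pH 8.0. Started with 0.31 μM NAAG plus 15 nM 3H-NAAG and run 20 min. Stopped with phosphate/EDTA/β-mercaptoethanol, pH 7.4. Released glutamate separated by ion exchange and counted by scintillation. IC50 obtained from inhibition curves.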

Plasma [2] = assay: Metabolic stability in mouse plasma at 10 uM measured upto 60 mins by LC-MS/MS analysis; assay type: ADME, cell-free; settings: 1 h
Method in brief: (§1)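 Compounds at 10 μM spiked into mouse plasma and shaken at 37 °C. Triplicate aliquots taken at 0 and 60 min and quenched with 2 volumes of ice-cold acetonitrile containing losartan 5 μM as internal standard. Centrifuged and supernatant diluted with water. Parent loss and metabolites identified by LC–ESI-TOF on C18 using a formic acid/acetonitrile gradient and extracted-ion chromatograms.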

Rattus norvegicus [3] = assay: Analgesic activity in Sprague-Dawley rat assessed as reduction in chronic constriction injury induced hyperalgesic neuropathic pain on ligated side at 100 mg/kg/day administered via oral gavage measured upto 8 days relative to vehicle-treated control; assay type: functional, organism-based
Method in brief: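 Male Sprague–Dawley rats (200–250 g; n = 10–15 per group) received sciatic nerve constriction with four loose 4.0 chromic gut ligatures spaced 1 mm apart. Testing began 10 days after surgery. Dosing was daily by oral gavage, given 1 h before testing on test days. Hind-paw withdrawal latency to a plantar thermal stimulus (Hargreaves) was read to 0.1 s, with normal response within 15 s. Difference score was nonligated minus ligated latency. Sessions were twice weekly, and groups were compared by t-test versus control.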

Plasma [4] = assay: Prodrug conversion in mouse plasma assessed as 4-Carboxy-alpha-[3-(hydroxyamino)-3-oxopropyl]-benzenepropanoic acid formation at 10 uM measured upto 60 mins by LC-MS/MS analysis; assay type: ADME, cell-free; settings: 1 h; method in brief: as §1
Plasma [5] = assay: (§2) Prodrug conversion in CD1 mouse plasma assessed as 4-Carboxy-alpha-[3-(hydroxyamino)-3-oxopropyl]-benzenepropanoic acid formation at 10 mg/kg equiv of 4-Carboxy-alpha-[3-(hydroxyamino)-3-oxopropyl]-benzenepropanoic acid after 30 mins by LC-MS/MS analysis; assay type: ADME, organism-based; settings: in vivo, 0.5 h
Method in brief: (§3)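 Male CD-1 mice (25–30 g) given a single oral dose equivalent to 10 mg/kg of parent, in 50 mM HEPES-buffered saline at pH 7.4. Killed by pentobarbital at 30 min and blood taken by cardiac puncture into heparin. Plasma stored at −80 °C, then assayed for parent by LC-MS/MS on C18 with a formic acid/acetonitrile gradient. Mean ± SEM, n = 3.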

Plasma [6] = assay: Drug metabolism in mouse plasma assessed as 2-(4-(ethoxycarbonyl)benzyl)-5-(hydroxyamino)-5-oxopentanoic acid formation at 10 uM measured after 60 mins by LC-MS/MS analysis; assay type: ADME, cell-free; settings: 1 h; method in brief: as §1
Plasma [7] = assay: as §2, with “analysis relative to 4-Carboxy-alpha-[3-(hydroxyamino)-3-oxopropyl]-benzenepropanoic acid alone” for “analysis”; assay type: ADME, organism-based; settings: in vivo, 0.5 h; method in brief: as §3
Rattus norvegicus [8] = assay: Analgesic activity in Sprague-Dawley rat assessed as reduction in chronic constriction injury induced hyperalgesic neuropathic pain on ligated side at 4.6 mg/kg/day administered via oral gavage measured upto 8 days relative to vehicle-treated control; assay type: functional, organism-based
Method in brief: (§4)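 Male Sprague–Dawley rats (200–250 g; n = 10–15 per group) with sciatic nerve loosely ligated (four 4.0 chromic gut ligatures, 1 mm apart). Testing began 10 days post-surgery. Plantar thermal stimulus (Hargreaves) applied to the hind paw, withdrawal latency read to 0.1 s. Dosed daily by oral gavage, and 1 h before each test session. Two sessions per week; compared with vehicle by Student's t-test.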

Rattus norvegicus [9] = assay: Effect on response latency to thermal stimulus in Sprague-Dawley rat at 4.6 mg/kg administered via oral gavage relative to vehicle-treated control; assay type: organism-based; settings: in vivo; method in brief: as §4
[10] = Prodrug conversion in Tris/NaCl buffer assessed as 4-Carboxy-alpha-[3-(hydroxyamino)-3-oxopropyl]-benzenepropanoic acid formation at pH 8
Method in brief: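 Stability tested under the enzyme assay conditions: 30 min in aqueous buffer (20 mM Tris, 150 mM NaCl), pH 8.0.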

Sequence of Glutamate carboxypeptidase 2 (Q04609 whole entry, the tested form may be a part): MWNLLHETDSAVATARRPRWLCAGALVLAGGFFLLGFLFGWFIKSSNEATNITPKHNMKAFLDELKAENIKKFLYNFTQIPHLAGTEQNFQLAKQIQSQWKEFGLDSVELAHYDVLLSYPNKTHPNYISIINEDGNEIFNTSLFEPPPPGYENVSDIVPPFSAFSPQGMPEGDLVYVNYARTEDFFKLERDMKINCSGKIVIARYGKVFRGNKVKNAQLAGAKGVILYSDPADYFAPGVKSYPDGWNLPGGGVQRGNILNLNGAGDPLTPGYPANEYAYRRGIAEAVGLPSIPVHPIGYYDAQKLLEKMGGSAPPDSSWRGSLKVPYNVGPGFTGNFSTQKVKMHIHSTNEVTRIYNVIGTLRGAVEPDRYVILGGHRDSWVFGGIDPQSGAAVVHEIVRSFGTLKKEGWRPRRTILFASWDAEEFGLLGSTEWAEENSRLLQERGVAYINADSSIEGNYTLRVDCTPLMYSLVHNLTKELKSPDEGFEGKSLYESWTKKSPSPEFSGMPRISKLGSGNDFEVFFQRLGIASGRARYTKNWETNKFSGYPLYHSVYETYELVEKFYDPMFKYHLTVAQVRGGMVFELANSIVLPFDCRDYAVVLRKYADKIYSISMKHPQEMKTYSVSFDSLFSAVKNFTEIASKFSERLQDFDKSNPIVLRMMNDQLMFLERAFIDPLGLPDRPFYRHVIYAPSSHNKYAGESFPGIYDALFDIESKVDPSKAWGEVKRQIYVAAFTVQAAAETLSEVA

O=C(CCC(Cc1ccc(C(=O)O)cc1)C(=O)O)NO (centres undefined)
IC50 [1]: 0.04 µM | Stability (Plasma [2]): Stable

NCC1(CC(=O)O)CCCCC1
Activity (Rattus norvegicus [3]): Active

CCOC(=O)c1ccc(CC(CCC(=O)NOCc2ccc(OC(C)=O)cc2)C(=O)O)cc1 (centres undefined)
IC50 [1]: > 5 µM | Drug metabolism (Plasma [4]): Metabolite_Notdetected | Drug metabolism (Plasma [5]): Metabolite_Notdetected | Drug metabolism (Plasma [6]): Metabolite_Detected

CC(=O)Oc1ccc(CONC(=O)CCC(Cc2ccc(C(=O)O)cc2)C(=O)O)cc1 (centres undefined)
fold change (FC) (Plasma [7]): 5 | IC50 [1]: > 5 µM | Drug metabolism (Plasma [4]): Metabolite_Detected | Activity (Rattus norvegicus [8]): Active | Activity (Rattus norvegicus [9]): Non-Toxic

CCOC(=O)c1ccc(CC(CCC(=O)NOCc2ccc(OC(C)=O)cc2)C(=O)OCC)cc1 (centres undefined)
IC50 [1]: > 5 µM | Drug metabolism (Plasma [5]): Metabolite_Notdetected

CC(=O)Oc1ccc(CONC(=O)CCC(Cc2ccc(C(=O)OCOC(=O)OC(C)C)cc2)C(=O)O)cc1 (centres undefined)
fold change (FC) (Plasma [7]): 4 | IC50 [1]: > 5 µM | Drug metabolism (Plasma [4]): Metabolite_Detected

Cc1oc(=O)oc1CONC(=O)CCC(Cc1ccc(C(=O)O)cc1)C(=O)O (centres undefined)
Drug metabolism [10]: Metabolite detected

CC(=O)ONC(=O)CCC(Cc1ccc(C(=O)O)cc1)C(=O)O (centres undefined)
IC50 [1]: > 5 µM
